In ChEMBL document CHEMBL5038582, “Adamantyl Isothiocyanates as Mutant p53 Rescuing Agents and Their Structure-Activity Relationships” (J Med Chem, 2021):
The source made the active and inactive calls. No cut-off for these calls is given here.

Columns and labels:
[1] = system: MDA-MB-231; experiment: Antiproliferative activity against human MDA-MB-231 cells expressing p53 R280K mutant assessed as inhibition of cell growth at 10 to 50 uM incubated for 24 to 72 hrs by WST-1 assay; type: functional, cell-based; details: dose 10-50 µM, time 24-72 hrs
Procedure, shortened: (§1)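 WST-1 proliferation assay. Compound diluted in DMSO so that 10 μl of stock in 1 ml of cells (40,000 cells/ml) gives the test concentration at 1% DMSO. Cells plated at 4,000/well in duplicate and incubated at 37 °C for 24 h or 72 h. Result given as % of the 1% DMSO control.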

[2] = system: MDA-MB-468; experiment: Antiproliferative activity against human MDA-MB-468 cells expressing p53 R273H mutant assessed as inhibition of cell growth at 10 to 50 uM incubated for 24 to 72 hrs by WST-1 assay; type: functional, cell-based; details: dose 10-50 µM, time 24-72 hrs; procedure, shortened: as §1
[3] = system: MCF7; experiment: Antiproliferative activity against human MCF7 cells expressing WT p53 assessed as inhibition of cell growth at 10 to 50 uM incubated for 24 to 72 hrs by WST-1 assay; type: functional, cell-based; details: dose 10-50 µM, time 24-72 hrs; procedure, shortened: as §1
[4] = system: MDA-MB-231; experiment: Induction of apoptosis in human MDA-MB-231 cells expressing p53 R280K mutant assessed fold increase in number of Annexin-V stained cells at 6 to 12 uM incubated for 24 hrs by AnnexinV-FITC and PI staining based flow cytometry relative to control; type: functional; details: dose 6-12 µM
Procedure, shortened: (§2)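 24 h treatment, DMSO control. Cells scraped, washed in PBS, then given fluorochrome-conjugated Annexin V for 15 min at RT in the dark, followed by PI (0.1 µg/ml) in binding buffer. Read by flow cytometry on LSRFortessa. Annexin V-positive cells expressed relative to the DMSO control.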

[5] = system: MCF7; experiment: Downregulation of p53 expression in human MCF7 cells at 6 to 12 uM measured after 24 hrs by immunoblot analysis; type: functional, cell-based; details: dose 6-12 µM
Procedure, shortened: (§3)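 24 h exposure to 6 or 12 μM, DMSO control. Lysis in Tris pH 8.0/NaCl/glycerol/NP-40/EDTA buffer with protease inhibitors. 20 µg (MDA-MB-231, MDA-MB-468) or 50 µg (MCF-7) of lysate run on 4-12% SDS-PAGE. Blot probed with p53 DO-1, GAPDH used for reprobe/loading. Triplicate experiments.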

[6] = system: MDA-MB-231; experiment: Downregulation of p53 R280K mutant expression in human MDA-MB-231 cells at 6 to 12 uM measured after 24 hrs by immunoblot analysis; details: dose 6-12 µM
[7] = system: MDA-MB-468; experiment: Downregulation of p53 R273H mutant expression in human MDA-MB-468 cells at 6 to 12 uM measured after 24 hrs by immunoblot analysis; type: functional, cell-based; details: dose 6-12 µM; procedure, shortened: as §3
[8] = system: MCF7; experiment: Induction of apoptosis in human MCF-7 cells expressing wild type p53 assessed increase in number of Annexin-V stained cells at 6 to 12 uM incubated for 24 hrs by AnnexinV-FITC and PI staining based flow cytometry; type: functional, cell-based; details: dose 6-12 µM; procedure, shortened: as §2
[9] = system: MDA-MB-468; experiment: Induction of apoptosis in human MDA-MB-468 cells expressing p53 R273H mutant assessed fold increase in number of Annexin-V stained cells at 6 to 12 uM incubated for 24 hrs by AnnexinV-FITC and PI staining based flow cytometry relative to control; type: functional; details: dose 6-12 µM; procedure, shortened: as §2
[10] = system: MDA-MB-231; experiment: Antiproliferative activity against human MDA-MB-231cells expressing p53 R280K mutant assessed as inhibition of cell growth at 10 to 50 uM incubated for 24 hrs by WST-1 assay; type: functional, cell-based; details: dose 10-50 µM; procedure, shortened: as §1
[11] = system: MDA-MB-231; experiment: Antiproliferative activity against human MDA-MB-231 cells expressing p53 R280K mutant assessed as inhibition of cell growth incubated for 24 hrs by WST-1 assay; type: functional, cell-based; details: MDA-MB-231, 24 h
Procedure, shortened: (§4)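 WST-1 proliferation assay. Compound diluted in DMSO and added to cells at 1% DMSO final. 4,000 cells/well in duplicate; DMSO-only wells as control, cell-free medium wells for background.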

[12] = system: MDA-MB-231; experiment: Antiproliferative activity against human MDA-MB-231 cells expressing p53 R280K mutant assessed as inhibition of cell growth at 24 to 48 uM incubated for 72 hrs by WST-1 assay; type: functional; details: dose 24-48 µM; procedure, shortened: as §1
[13] = system: MDA-MB-231; experiment: Antiproliferative activity against human MDA-MB-231 cells expressing p53 R280K mutant assessed as inhibition of cell growth incubated for 72 hrs by WST-1 assay; type: functional, cell-based; details: MDA-MB-231, 72 h; procedure, shortened: as §4
[14] = Octanol-water partition coefficient, logP of the compound by HPLC-MS analysis; type: physicochemical; details: for logP: 18 h
Procedure, shortened: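 Compound (10 µL of 10 mM DMSO stock) added to 0.5 mL octanol plus 0.5 mL sodium phosphate buffer pH 7.4. Stirred 18 h, centrifuged 2 h at 3600 rpm. Concentration in each phase measured by LC-MS on a C18 column.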

[15] = system: MDA-MB-468; experiment: Induction of apoptosis in human MDA-MB-468 cells expressing p53 R273H mutant assessed increase in number of Annexin-V stained cells at 6 to 12 uM incubated for 24 hrs by AnnexinV-FITC and PI staining based flow cytometry; type: functional, cell-based; details: dose 6-12 µM; procedure, shortened: as §2
[16] = system: MDA-MB-231; experiment: Induction of apoptosis in human MDA-MB-231 cells expressing p53 R280K mutant assessed increase in number of Annexin-V stained cells at 6 to 12 uM incubated for 24 hrs by AnnexinV-FITC and PI staining based flow cytometry; type: functional, cell-based; details: dose 6-12 µM; procedure, shortened: as §2
[17] = system: MCF7; experiment: Upregulation of p53 expression in human MCF7 cells at 6 to 12 uM measured after 24 hrs by immunoblot analysis; type: functional, cell-based; details: dose 6-12 µM
Procedure, shortened: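 Cells treated with DMSO or compound at 6 or 12 µM for 24 h and lysed. 50 µg MCF-7 lysate resolved by SDS-PAGE and probed with p53 DO-1 antibody. Reprobed with anti-GAPDH as loading control. Run in triplicate.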

[18] = system: MDA-MB-231; experiment: Induction of apoptosis in human MDA-MB-231 cells expressing p53 R280K mutant assessed as decrease in level of uncleaved caspase 3 level at 6 to 12 uM measured after 24 hrs by western blotting analysis; type: functional, cell-based; details: dose 6-12 µM
Procedure, shortened: (§5)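 Cells treated with DMSO or compound at 6 or 12 µM for 24 h, then lysed in Tris-Cl pH 8.0/NaCl/glycerol/NP-40/EDTA buffer with protease inhibitors. 100 µg lysate resolved on 4-12% SDS-PAGE and blotted to PVDF. Probed with anti-PARP or anti-caspase 3, then HRP secondary and ECL. GAPDH reprobe as control.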

[19] = system: MDA-MB-468; experiment: Induction of apoptosis in human MDA-MB-468 cells expressing p53 R273H mutant assessed as increase in level of cleaved PARP1 level at 6 to 12 uM measured after 24 hrs by western blotting analysis; type: functional, cell-based; details: dose 6-12 µM; procedure, shortened: as §5
[20] = system: MCF7; experiment: Induction of apoptosis in human MCF7 cells expressing wild type p53 assessed as increase in cleaved PARP1 level at 6 to 12 uM measured after 24 hrs by western blotting analysis; type: functional, cell-based; details: dose 6-12 µM; procedure, shortened: as §5
[21] = system: MCF7; experiment: Induction of apoptosis in human MCF7 cells expressing wild type p53 assessed as decrease in level of uncleaved PARP1 level at 6 to 12 uM measured after 24 hrs by western blotting analysis; type: functional, cell-based; details: dose 6-12 µM; procedure, shortened: as §5
[22] = system: MDA-MB-231; experiment: Induction of apoptosis in human MDA-MB-231 cells expressing p53 R280K mutant assessed as increase in level of cleaved PARP1 level at 6 to 12 uM measured after 24 hrs by western blotting analysis; type: functional, cell-based; details: dose 6-12 µM; procedure, shortened: as §5
[23] = system: MDA-MB-468; experiment: Induction of apoptosis in human MDA-MB-468 cells expressing p53 R273H mutant assessed as decrease in level of uncleaved caspase 3 level at 6 to 12 uM measured after 24 hrs by western blotting analysis; type: functional, cell-based; details: dose 6-12 µM; procedure, shortened: as §5

C1C2CC3CC1CC(C2)C3
Activity [1]: inactive | Activity [2]: inactive | Activity [3]: inactive

S=C=NCC12CC3CC(CC(C3)C1)C2
fold change (FC) [4]: 2 | inhibition [5]: inactive | p53 R280K downregulation (active/not active) [6]: Active | inhibition [7]: Active | Activity [3]: Active | Activity [8]: inactive | fold change (FC) [9]: 2 | Activity [10]: Dose-Dependent Effect | IC50 [11]: 24 µM | inhibition (INH) [12]: 50%

S=C=NCCC12CC3CC(CC(C3)C1)C2
fold change (FC) [4]: 2 | inhibition [5]: inactive | p53 R280K downregulation (active/not active) [6]: Active | inhibition [7]: Active | Activity [3]: inactive | Activity [8]: inactive | fold change (FC) [9]: 2 | Activity [10]: Dose-Dependent Effect | IC50 [11]: 24 µM | IC50 [13]: 12 µM

CC(N=C=S)C12CC3CC(CC(C3)C1)C2 (stereo not drawn)
Activity [1]: inactive

S=C=Nc1ccc(C23CC4CC(CC(C4)C2)C3)cc1
logP [14]: 6.34 | Activity [10]: Dose-Dependent Effect

CC(C)(COC12CC3CC(CC(C3)C1)C2)N=C=S
Activity [1]: inactive

CCCC(CN=C=S)C1C2CC3CC(C2)CC1C3 (stereo not drawn)
logP [14]: 6.77 | Activity [1]: inactive

CC12CC3CC(C)(C1)CC(N=C=S)(C3)C2
Activity [1]: inactive

O=C1CNC(=S)N1CCC12CC3CC(CC(C3)C1)C2
Activity [15]: inactive | logP at 18 h [14]: 3.73 | Activity [1]: inactive | inhibition [5]: inactive | p53 R280K downregulation (active/not active) [6]: inactive | Activity [16]: inactive | inhibition [7]: inactive | Activity [2]: inactive | Activity [3]: inactive | Activity [8]: inactive

O=C(CC12CC3CC(CC(C3)C1)C2)N=C=S
logP [14]: 3.73 | Activity [1]: inactive

S=C=NC1C2CC3CC(C2)CC1C3 (stereo not drawn)
Activity [1]: inactive

S=C=NCCOC12CC3CC(CC(C3)C1)C2
logP at 18 h [14]: 3.73 | Activity [1]: inactive

S=C=NC12CC3CC(CC(C3)C1)C2
Activity [15]: inactive | Activity [1]: inactive | inhibition [5]: inactive | p53 R280K downregulation (active/not active) [6]: inactive | Activity [16]: inactive | inhibition [7]: inactive | Activity [8]: inactive

S=C=NCCc1ccccc1
Activity [17]: Active | Activity [18]: Active | Activity [1]: Active | p53 R280K downregulation (active/not active) [6]: Active | inhibition [7]: Active | Activity [19]: Active | Activity [20]: Active | Activity [21]: Active | Activity [3]: Active | Activity [22]: Active | Activity [23]: Active
